Data set [1] relates to Human immunodeficiency virus 1. As to the kind of experiment: Selectivity ratio of EC50 for raltegravir resistant HIV1 harboring integrase G140S/Q148H double mutant infected in human MT4 cells to EC50 for wild type HIV1 3B infected in human MT4 cells. It counts as functional. The gist of the method:
(§1)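 MT-4 cells were infected with 100–300 CCID₅₀ of virus stock (titrated in MT-4 cells) in the presence of 5-fold serial drug dilutions. EC₅₀ is the concentration giving 50% protection against virus-induced cytopathic effect, read by MTT reduction (MT-4/MTT assay). The value is the fold-change in EC₅₀ for each mutant strain relative to the wild-type HIV-1 strain.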

The test system of data set [2] is HepG2. As to the kind of experiment: Cytotoxicity against human HepG2 cells assessed as increase in membrane permeability at 100 uM after 72 hrs by fluorescent image analysis relative to untreated control. It counts as cell-based. As to conditions: hepg2, 72 h.
Data set [3] in a line: Cytotoxicity against human HepG2 cells assessed as reduction in nuclear size at 100 uM after 72 hrs by fluorescent image analysis relative to untreated control. It counts as cell-based. To be noted: read-out: INH. An outline of the steps:
(§2)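 Contract in vitro cytotoxicity panel covering cell number, intracellular free calcium, nuclear size, membrane permeability and mitochondrial membrane potential. Compounds tested at 1.0, 30.0 and 100.0 µM; values are percentage change versus untreated control, and IC50 where derived.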

For a further data set, the target named is CYP3A4 (Homo sapiens, UniProt P08684). As to the kind of experiment: Inhibition of human recombinant CYP3A4 using BFC as substrate at 10 uM incubated for 30 mins by fluorimetry relative to control. To be noted: recombinant CYP3A4, probe BFC. It counts as ADME. The gist of the method:
(§3)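 Recombinant CYP isoforms, each with its fluorogenic substrate: CYP1A2 and CYP2C19 with CEC, CYP2C9 and CYP2D6 with MFC, CYP3A4 with BFC. Read as percentage inhibition of control, standard contract assays.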

Data set [4] in a line: Cytotoxicity against human HepG2 cells assessed as reduction in cell number at 1 uM after 72 hrs by fluorescent image analysis relative to untreated control. It counts as cell-based. As to conditions: read-out: INH. An outline of the steps: as §2
In data set [5] the test system is Human immunodeficiency virus 1. As to the kind of experiment: Selectivity ratio of EC50 for raltegravir resistant HIV1 harboring integrase N155H mutant infected in human MT4 cells to EC50 for wild type HIV1 infected in human MT4 cells. It counts as functional. An outline of the steps:
as §1

Data set [6] deals with Human immunodeficiency virus 1. As to the kind of experiment: Antiviral activity against HIV1 3B infected in human MT4 cells at 50 to 100 times antiviral EC50 added 1 to 25 hrs post infection assessed as time required for loss of inhibition of viral replication measured at 30 hrs post infection by p24 ELISA method. It counts as functional.
The nature of data set [7]: Cytotoxicity against human HepG2 cells assessed as reduction in nuclear size at 30 uM after 72 hrs by fluorescent image analysis relative to untreated control. It counts as cell-based. To be noted: read-out: INH. The gist of the method: as §2
Data set [8] is described as follows: Cytotoxicity against human HepG2 cells assessed as reduction in mitochondrial membrane potential at 30 uM after 72 hrs by fluorescent image analysis relative to untreated control. It counts as cell-based. As to conditions: read-out: INH. An outline of the steps: as §2
Data set [9] deals with Human immunodeficiency virus 1. As to the kind of experiment: Selectivity ratio of EC50 for raltegravir resistant HIV1 harboring integrase Q148H mutant infected in human MT4 cells to EC50 for wild type HIV1 infected in human MT4 cells. It counts as functional. The gist of the method:
as §1

The next data set addresses CYP2C19 (Homo sapiens, UniProt P33261). As to the kind of experiment: Inhibition of human recombinant CYP2C19 using CEC as substrate at 10 uM incubated for 50 mins by fluorimetry relative to control. As to conditions: recombinant CYP2C19, probe CEC. It counts as ADME. The gist of the method:
as §3

Data set [10] relates to HepG2. As to the kind of experiment: Cytotoxicity against human HepG2 cells assessed as increase in membrane permeability at 1 uM after 72 hrs by fluorescent image analysis relative to untreated control. It counts as cell-based. To be noted: hepg2, 72 h.
Data set [11] deals with MDCK-II. As to the kind of experiment: Inhibition of human P-gp expressed in MDCK2-MDR1 cells assessed as reduction in calcien-AM efflux at 30 uM incubated for 20 mins by fluorimetry relative to control. It counts as cell-based. An outline of the steps: (§4)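 P-gp efflux inhibition in MDR1-MDCKII cells with calcein AM substrate, tested up to 100.0 µM. Read as percentage inhibition of control.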

The target in data set [12] is T1, hERG (KCNH2) (Homo sapiens, UniProt Q12809). As to the kind of experiment: in vitro. As to conditions: CHO-K1 cells expressing human ERG.
T1 sequence (Q12809 whole entry): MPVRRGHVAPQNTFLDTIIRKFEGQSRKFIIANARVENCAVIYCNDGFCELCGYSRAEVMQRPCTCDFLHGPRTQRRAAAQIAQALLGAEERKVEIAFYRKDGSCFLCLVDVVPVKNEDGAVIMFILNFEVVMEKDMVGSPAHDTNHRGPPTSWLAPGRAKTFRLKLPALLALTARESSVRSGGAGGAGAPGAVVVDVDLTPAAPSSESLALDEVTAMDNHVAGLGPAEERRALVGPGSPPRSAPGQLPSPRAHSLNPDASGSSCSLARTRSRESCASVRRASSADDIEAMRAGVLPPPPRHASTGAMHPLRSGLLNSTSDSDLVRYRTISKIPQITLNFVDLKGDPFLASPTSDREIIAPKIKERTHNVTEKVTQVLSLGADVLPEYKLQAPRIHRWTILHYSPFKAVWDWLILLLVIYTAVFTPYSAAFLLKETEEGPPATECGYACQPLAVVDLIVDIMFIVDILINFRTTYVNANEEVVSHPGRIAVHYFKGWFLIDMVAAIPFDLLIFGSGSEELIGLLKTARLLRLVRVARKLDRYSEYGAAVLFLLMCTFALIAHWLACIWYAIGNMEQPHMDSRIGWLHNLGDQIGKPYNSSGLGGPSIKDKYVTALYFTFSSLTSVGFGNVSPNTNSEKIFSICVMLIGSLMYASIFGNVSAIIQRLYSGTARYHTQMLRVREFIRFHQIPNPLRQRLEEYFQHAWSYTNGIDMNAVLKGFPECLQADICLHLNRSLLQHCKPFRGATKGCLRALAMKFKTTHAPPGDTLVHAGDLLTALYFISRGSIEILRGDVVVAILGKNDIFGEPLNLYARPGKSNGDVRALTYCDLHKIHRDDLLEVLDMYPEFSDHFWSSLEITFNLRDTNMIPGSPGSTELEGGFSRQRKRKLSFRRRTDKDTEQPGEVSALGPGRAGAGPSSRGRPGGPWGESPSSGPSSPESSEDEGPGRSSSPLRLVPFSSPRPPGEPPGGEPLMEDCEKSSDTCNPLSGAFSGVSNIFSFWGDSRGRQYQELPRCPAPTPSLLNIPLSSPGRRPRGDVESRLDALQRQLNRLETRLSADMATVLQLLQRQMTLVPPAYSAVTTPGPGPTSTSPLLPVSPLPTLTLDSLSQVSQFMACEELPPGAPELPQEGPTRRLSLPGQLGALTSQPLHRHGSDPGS
The subject of data set [13] is HepG2. As to the kind of experiment: Cytotoxicity against human HepG2 cells assessed as increase in intracellular free calcium level at 1 uM after 72 hrs by fluorescent image analysis relative to untreated control. It counts as cell-based. To be noted: hepg2, 72 h. An outline of the steps:
as §2

A short description of data set [14]: Cytotoxicity against human HepG2 cells assessed as reduction in nuclear size at 1 uM after 72 hrs by fluorescent image analysis relative to untreated control. It counts as cell-based. As to conditions: read-out: INH. An outline of the steps:
as §2

The subject of data set [15] is MDCK-II. As to the kind of experiment: Inhibition of human P-gp expressed in MDCK2-MDR1 cells assessed as reduction in calcien-AM efflux at 100 uM incubated for 20 mins by fluorimetry relative to control. It counts as cell-based. The gist of the method:
as §4

The target of a further data set is CYP2C9 (Homo sapiens, UniProt P11712). As to the kind of experiment: Inhibition of human recombinant CYP2C9 using MFC as substrate at 10 uM incubated for 40 mins by fluorimetry relative to control. To be noted: recombinant CYP2C9, probe MFC. It counts as ADME. The gist of the method:
as §3

Data set [16] has as its system Human immunodeficiency virus 1. As to the kind of experiment: Selectivity ratio of EC50 for raltegravir resistant HIV1 harboring integrase G140S/Q148H double mutant infected in human MT4 cells to EC50 for wild type HIV1 infected in human MT4 cells. It counts as functional. The gist of the method: as §1
Data set [17] in a line: Cytotoxicity against human HepG2 cells assessed as reduction in cell number at 30 uM after 72 hrs by fluorescent image analysis relative to untreated control. To be noted: read-out: INH. It counts as cell-based. An outline of the steps:
as §2

In data set [18] the target is T1, hERG (KCNH2). As to the kind of experiment: in vitro. As to conditions: CHO-K1 cells expressing human ERG. The source holds these as a separate data set.
The test system of data set [19] is HepG2. As to the kind of experiment: Cytotoxicity against human HepG2 cells assessed as increase in intracellular free calcium level at 100 uM after 72 hrs by fluorescent image analysis relative to untreated control. It counts as cell-based. As to conditions: hepg2, 72 h. An outline of the steps: as §2
The nature of data set [20]: Cytotoxicity against human HepG2 cells assessed as reduction in cell number at 100 uM after 72 hrs by fluorescent image analysis relative to untreated control. It counts as cell-based. As to conditions: read-out: INH. An outline of the steps: as §2
Data set [21] in a line: Cytotoxicity against human HepG2 cells assessed as reduction in mitochondrial membrane potential at 1 uM after 72 hrs by fluorescent image analysis relative to untreated control. It counts as cell-based. To be noted: read-out: INH. An outline of the steps:
as §2

Data set [22] relates to HepG2. As to the kind of experiment: Cytotoxicity against human HepG2 cells assessed as increase in membrane permeability at 30 uM after 72 hrs by fluorescent image analysis relative to untreated control. As to conditions: hepg2, 72 h. It counts as cell-based.
Data set [23] concerns HepG2. As to the kind of experiment: Cytotoxicity against human HepG2 cells assessed as increase in intracellular free calcium level at 30 uM after 72 hrs by fluorescent image analysis relative to untreated control. It counts as cell-based. To be noted: hepg2, 72 h. The gist of the method:
as §2

Data set [24] can be described thus: Cytotoxicity against human HepG2 cells assessed as reduction in mitochondrial membrane potential at 100 uM after 72 hrs by fluorescent image analysis relative to untreated control. It counts as cell-based. As to conditions: read-out: INH. The gist of the method: as §2
In another data set the target is CYP2D6 (Homo sapiens, UniProt P10635). As to the kind of experiment: Inhibition of human recombinant CYP2D6 using MFC as substrate at 10 uM incubated for 40 mins by fluorimetry relative to control. As to conditions: recombinant CYP2D6, probe MFC. It counts as ADME. The gist of the method: as §3
CYP2D6, sequence (P10635 whole entry): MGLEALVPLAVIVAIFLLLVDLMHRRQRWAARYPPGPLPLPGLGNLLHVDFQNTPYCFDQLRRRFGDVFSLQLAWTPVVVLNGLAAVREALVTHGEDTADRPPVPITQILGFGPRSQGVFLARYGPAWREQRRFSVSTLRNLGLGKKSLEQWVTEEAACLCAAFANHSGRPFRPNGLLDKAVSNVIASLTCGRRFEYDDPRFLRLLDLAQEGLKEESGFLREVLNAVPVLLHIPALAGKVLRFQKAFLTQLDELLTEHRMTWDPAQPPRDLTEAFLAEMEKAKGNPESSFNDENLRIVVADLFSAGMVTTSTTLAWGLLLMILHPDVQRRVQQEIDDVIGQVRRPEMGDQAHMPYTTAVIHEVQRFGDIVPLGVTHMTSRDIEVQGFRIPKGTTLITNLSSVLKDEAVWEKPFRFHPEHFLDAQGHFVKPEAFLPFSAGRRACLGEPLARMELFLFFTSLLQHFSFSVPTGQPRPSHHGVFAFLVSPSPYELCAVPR
The target of a further data set is T2, CYP1A2 (Homo sapiens, UniProt P05177).
T2 sequence (P05177 whole entry): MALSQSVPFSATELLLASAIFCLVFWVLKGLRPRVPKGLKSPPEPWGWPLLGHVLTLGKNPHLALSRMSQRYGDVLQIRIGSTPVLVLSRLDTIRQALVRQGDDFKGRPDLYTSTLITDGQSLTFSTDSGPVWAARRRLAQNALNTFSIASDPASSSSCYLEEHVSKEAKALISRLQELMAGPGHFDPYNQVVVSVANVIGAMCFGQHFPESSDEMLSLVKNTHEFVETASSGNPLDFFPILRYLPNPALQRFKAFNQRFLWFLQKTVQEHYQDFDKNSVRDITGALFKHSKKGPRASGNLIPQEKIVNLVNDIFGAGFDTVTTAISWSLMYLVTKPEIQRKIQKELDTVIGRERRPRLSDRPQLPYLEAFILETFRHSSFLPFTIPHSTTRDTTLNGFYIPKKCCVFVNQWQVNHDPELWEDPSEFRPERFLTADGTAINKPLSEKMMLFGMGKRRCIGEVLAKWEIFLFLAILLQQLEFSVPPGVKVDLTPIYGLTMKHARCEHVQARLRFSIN
As to the kind of experiment: Inhibition of human recombinant CYP1A2 using CEC as substrate at 10 uM incubated for 30 mins by fluorimetry relative to control. It counts as ADME. To be noted: recombinant CYP1A2, probe CEC. An outline of the steps:
as §3

For data set [25], the target named is T1, hERG (KCNH2). As to the kind of experiment: in vitro. To be noted: CHO-K1 cells expressing human ERG. The source holds these as a separate data set.
The subject of data set [26] is MDCK-II. As to the kind of experiment: Inhibition of human P-gp expressed in MDCK2-MDR1 cells assessed as reduction in calcien-AM efflux at 1 uM incubated for 20 mins by fluorimetry relative to control. It counts as cell-based. The gist of the method:
as §4

Activity calls are given as the source filed them. No cut-off for these calls is given here.

CYP2C9, sequence (P11712 whole entry): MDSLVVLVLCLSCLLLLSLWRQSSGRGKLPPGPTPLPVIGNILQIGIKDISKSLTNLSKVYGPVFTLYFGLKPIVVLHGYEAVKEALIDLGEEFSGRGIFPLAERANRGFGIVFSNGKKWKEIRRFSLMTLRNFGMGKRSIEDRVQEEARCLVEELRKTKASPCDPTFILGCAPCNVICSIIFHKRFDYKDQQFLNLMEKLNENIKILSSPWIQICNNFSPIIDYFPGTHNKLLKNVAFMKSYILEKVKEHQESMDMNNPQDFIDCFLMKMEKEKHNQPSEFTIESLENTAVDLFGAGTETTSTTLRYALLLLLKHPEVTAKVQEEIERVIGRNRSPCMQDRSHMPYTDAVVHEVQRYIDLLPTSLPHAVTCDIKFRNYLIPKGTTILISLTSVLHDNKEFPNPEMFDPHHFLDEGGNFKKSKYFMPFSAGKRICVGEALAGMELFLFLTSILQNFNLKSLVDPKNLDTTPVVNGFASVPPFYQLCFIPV
CYP3A4, sequence (P08684 whole entry, canonical isoform): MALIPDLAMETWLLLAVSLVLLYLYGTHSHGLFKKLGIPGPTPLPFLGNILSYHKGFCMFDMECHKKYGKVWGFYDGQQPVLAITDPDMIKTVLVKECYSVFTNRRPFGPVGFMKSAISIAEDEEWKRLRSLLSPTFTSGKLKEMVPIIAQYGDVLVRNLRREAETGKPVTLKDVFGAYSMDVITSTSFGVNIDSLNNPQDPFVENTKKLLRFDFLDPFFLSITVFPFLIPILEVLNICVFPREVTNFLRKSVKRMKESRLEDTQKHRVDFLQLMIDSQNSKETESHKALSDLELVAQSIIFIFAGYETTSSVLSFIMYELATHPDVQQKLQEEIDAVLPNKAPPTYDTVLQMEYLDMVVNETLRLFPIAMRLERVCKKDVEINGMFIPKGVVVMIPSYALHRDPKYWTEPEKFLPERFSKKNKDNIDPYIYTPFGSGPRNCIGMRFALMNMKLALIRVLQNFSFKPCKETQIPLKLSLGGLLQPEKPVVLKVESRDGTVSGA
CYP2C19, sequence (P33261 whole entry): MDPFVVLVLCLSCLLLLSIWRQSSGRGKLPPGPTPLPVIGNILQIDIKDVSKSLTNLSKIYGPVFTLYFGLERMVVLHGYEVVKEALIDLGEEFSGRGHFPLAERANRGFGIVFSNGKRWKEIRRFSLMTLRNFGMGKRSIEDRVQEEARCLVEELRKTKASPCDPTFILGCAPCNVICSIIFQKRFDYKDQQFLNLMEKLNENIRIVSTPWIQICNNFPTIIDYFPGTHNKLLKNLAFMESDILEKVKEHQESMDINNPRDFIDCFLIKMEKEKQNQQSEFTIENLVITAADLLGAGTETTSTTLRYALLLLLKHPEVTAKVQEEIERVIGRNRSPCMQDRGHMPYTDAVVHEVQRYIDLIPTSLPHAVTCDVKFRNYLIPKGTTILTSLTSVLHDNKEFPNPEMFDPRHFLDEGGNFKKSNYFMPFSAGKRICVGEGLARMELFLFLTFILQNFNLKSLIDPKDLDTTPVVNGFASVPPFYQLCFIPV

As to `C[C@@H]1CCO[C@H]2Cn3cc(C(=O)NCc4ccc(F)cc4F)c(=O)c(O)c3C(=O)N12` [DOLUTEGRAVIR], the “Ratio EC50” value in data set [1] came out at 5.
For the compound `O=C(NCc1ccc(F)cc1)C1C(=O)N(O)C(=O)c2ccccc21` (stereo unspecified), the Activity with HepG2 [2] is listed as 41.2%; in the data set with HepG2 [10], -0.5%; in the data set with HepG2 [13] it was -1.7%; in the data set with HepG2 [19], 29.9%; with HepG2 [22], 20.3%; with HepG2 [23] it was 9.6%. Moreover, the cytotoxicity at 72 h, 100 µM is 18.7% in [3], 16% in data set [20] and 6.3% in data set [24]. Moreover, the inhibition (in general, the drop in the measured response relative to a control, in per cent) at 0.5 h, 10 µM on CYP3A4 stood at 35.9%; on CYP1A2, 5.2%. In addition, the cytotoxicity at 72 h, 1 µM is -22.8% in [4], -1% in [14] and 11.8% in data set [21]. The “Ratio EC50” value in data set [5], in data set [9] and in data set [16] was 1 in each case. Besides, the outcome in data set [6] was Active. For the same compound, the cytotoxicity at 72 h, 30 µM was 13.1% in data set [7], -21.2% in data set [8] and 25.7% in data set [17]. Further, the inhibition at 50 min, 10 µM on CYP2C19 is 18%. Also, the figures for the inhibition in the data set with MDCK-II [11], with MDCK-II [15] and in the data set with MDCK-II [26] were -4%, -3.7% and -5.4%, respectively. The inhibition at 5 min, 0.1 µM against hERG (KCNH2) [12] was determined as 3.4%. The inhibition at 40 min, 10 µM amounted to 6.4% at CYP2C9 and 6.6% on CYP2D6. The inhibition at 5 min, 1 µM against hERG (KCNH2) [18] was found to be 10.6%. The inhibition at 5 min, 10 µM at hERG (KCNH2) [25] worked out at 13.3%.

Source of the values: ChEMBL document CHEMBL3804820, “2-hydroxyisoquinoline-1,3(2H,4H)-diones (HIDs) as human immunodeficiency virus type 1 integrase inhibitors: Influence of the alkylcarboxamide substitution of position 4” (Eur J Med Chem, 2016).
